# Data reported in ChEMBL document CHEMBL4513216, “Probing the Open Global Health Chemical Diversity Library for Multistage-Active Starting Points for Next-Generation Antimalarials” (ACS Infect Dis, 2020).
# Test: Toxicity liver stage against HepG2, at 10uM
# Type: cell-based
# Parameters: test concentration 10 uM, cell line HepG2-A16-CD81EGFP
# Conditions: human, HepG2-A16-CD81EGFP cells; read-out: INHIBITION
# How it was run: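 Uninfected HepG2-A16-CD81EGFP cells, 3 × 10^3 per well, 1536-well, plated on prespotted compound at 10 μM final, parasite-free screening media added to match infected plates; puromycin 10 μM positive, DMSO 0.5% negative; run in parallel with 48 h PbLuc assay at 37 °C, 5% CO2; viability by CellTiter-Glo luminescence, normalized to controls.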
row,SMILES,cytotoxicity at 10 µM
1,Cc1cccc(N2CCN(C(=O)CCc3ccsc3)C(C)C2)n1 (stereo not given),18.4%
2,Cc1cc(CN2C[C@@H]3CC[C@H]2CN(Cc2[nH]cnc2C)C3)on1,-2.34%
3,COc1ccc(OCCN2CCCN(Cc3noc(C)n3)CC2)cc1,-6.12%
4,Cc1nc(C)n(CC2CCCN2CCc2cccs2)n1 (stereo not given),-3.51%
5,CCCc1cncnc1N1CCC(NCc2ccncc2)CC1,6.31%
6,Cc1ccc2nc(C3CCCN(CC(C)C)C3)nc(O)c2c1 (stereo not given),5.48%
7,Cc1ccc(N2CCCC(N3CCC(N(C)C)CC3)C2=O)cc1 (stereo not given),-5.16%
8,Cc1nc(C)n(CC2CCCCN2Cc2cnc(C)s2)n1 (stereo not given),-2.66%
9,CN1CC=C(CCN(C)C(=O)CCc2ccccc2)CC1,-5.84%
10,CCn1cnc2c(c(Br)nn2C)c1=O,4.37%
11,O=C(NCc1nnc2n1CCCC2)c1ccc(C2CCCO2)s1 (stereo not given),15.7%
12,CC(C)C(=O)N1CCN(Cc2csc(-c3ccccn3)n2)CC1,-5.71%
13,Cc1nc(NC(=O)CNC(=O)c2c(F)cccc2Cl)n[nH]1,-10.2%
14,COc1ccc(CC(=O)N2CCCN(c3ccc(C#N)cc3)CC2)cc1,-1.95%
15,CCN(CC)Cc1nnc2sc(-c3cc(C(C)C)[nH]n3)nn12,-7.02%
16,Cc1ccsc1C(O)CNC(=O)Cc1ccc(F)cc1 (stereo not given),3.15%
17,Cc1cc(C)n(-c2ccc(C(=O)NCC(c3cccs3)N(C)C)cc2)n1 (stereo not given),4.58%
18,CC(Cn1cccn1)NC(=O)NCCCN1CCc2ccccc2C1 (stereo not given),-3.08%
19,COc1cc(C(=O)N(C)Cc2cc(C(=O)O)c(C)o2)cc(OC)c1OC,-1.76%
20,CC(C)(CCS(C)(=O)=O)CNC(=O)NC1CCCCC1(C)C (stereo not given),11.3%
21,COCCO[C@H]1CCN(C(=O)c2ccsc2)[C@H]1Cc1cnn(C)c1,-72.8%
22,O=C(c1cnc(-c2ncccn2)s1)N1CCCC(n2cccn2)C1 (stereo not given),-2.85%
23,CN1CCNC(Cc2ccc(-c3ccncc3)cc2)C1=O (stereo not given),-25.8%
24,Cc1nc(C)n(CC2CCCCN2CC(=O)Nc2cccnc2)n1 (stereo not given),-12.4%
25,CN(CC(=O)N1CCN(c2cnccn2)CC1)c1ccc(Cl)cn1,-0.487%
26,O=C(c1cc(C2CC2)on1)N1CCCC(n2cncn2)C1 (stereo not given),-14%
27,O=C(NC1CCc2nccn2C1)c1ccc(NC2CC2)nc1 (stereo not given),9.93%
28,c1cnc(N2CCC3(CCN(CC4CCCC4)CC3)C2)nc1,0.845%

row,SMILES,cytotoxicity at 10 µM
1,COC(=O)CN(C(=O)c1cccc(F)c1Cl)c1cccc(C)n1,9.5%
2,CC(C)Cc1ccc(S(=O)(=O)Nc2ccc(=O)n(C)c2)cc1,46.3%
3,Cc1cc(NC(=O)Cn2ccc(-c3ccc4c(c3)OCO4)n2)n(C)n1,6.28%
4,O=C(Nc1nnc(C2CC2)s1)NC1CCN(Cc2ccccc2)C1 (stereo not given),-10.7%
5,O=C1CCNc2ncc(-c3cccc(Cl)c3)cc2CN1C1CC1,8.55%
6,Cc1ccc2c(n1)N(CCn1cccn1)CCN(C(=O)CC1CC1)C2,-5.58%
7,O=C(c1cscn1)N1C[C@@H]2[C@@H](C1)OCC(=O)N2CC1CCCC1,-10.2%
8,CN(CC(F)(F)F)C(=O)CNC(=O)Cc1cccc(O)c1,5.37%
9,Cc1cccc2nc(CN3CCC(N4CCN(C)C4=O)CC3)cn12,-0.337%
10,CC(C)c1nccn1CC1CCCN1Cc1nc2ccccc2n1C (stereo not given),-43.9%
11,Cc1nn(-c2ccccc2)c2c1C(c1ccc(C(=O)O)cc1)CC(=O)N2 (stereo not given),10.6%
12,O=C(C1CC(=O)N(c2ccccc2Br)C1)N1CCC2(CC1)OCCO2 (stereo not given),11.3%
13,CCSCc1ccnc(NC(=O)C2CCOC2)c1 (stereo not given),0.841%
14,COc1ccccc1CN(C)c1nc2c(cnn2C)c(=O)[nH]1,40.6%
15,O=C(CC1CC2(CCNCC2)c2ccccc21)NCC1CC1 (stereo not given),-118%
16,COc1ccccc1C(NC(=O)NC1CC1)c1noc(C)n1 (stereo not given),-4.12%
17,Cc1cc(C)n(CC(C)CNC(=O)[C@@H](C)NC(=O)OC(C)(C)C)n1 (stereo not given in full),-4.25%
18,c1ccc(-c2ccc(CN3CCOC(Cn4cncn4)C3)cc2)cc1 (stereo not given),9.96%
19,CC(O)CCN(C)C(=O)Nc1cccc(F)c1 (stereo not given),-6.16%
20,CN(Cc1ccccc1)c1cnn(CC2COCCO2)c(=O)c1 (stereo not given),-12.4%
21,O=C(c1ccc(=O)[nH]n1)N1CCCC1C1CCCC1 (stereo not given),-7.09%
22,CCOc1ccccc1C1=CCN(C(=O)C2CCN(C)C(=O)C2)CC1 (stereo not given),2.58%
23,O=C(NCCc1cnccn1)c1ccc(S(=O)(=O)NC2CCC2)cc1,7.63%
24,CCC(=O)NCc1cc(C2CC2)n(C2CCCC2)n1,-4.36%
25,Cc1ccc2c(n1)N(CCN(C)C)CCN(C(=O)c1ccoc1)C2,-74.4%
26,O=C1c2cccnc2OC(CN2CCOCC2)CN1CC1CC1 (stereo not given),-6.17%
27,CCc1nnc(CN(C)c2cc(C)nc3c(C)c(C)nn23)o1,0.126%
